The target of assay [1] is D(3) dopamine receptor (Homo sapiens, UniProt P35462). Put plainly: Tested for antagonist binding affinity by measuring displacement of [3H]spiperone from Human Dopamine receptor D3 expressed in CHO K-1 cells. It is filed as cell-based. In general terms: Loss of bound radioactivity is the signal in a displacement assay; it reports binding, not function.
The target of assay [2] is T1, D(2) dopamine receptor (Homo sapiens, UniProt P14416). The assay can be described thus: Tested for agonist binding affinity by measuring displacement of [3H]NPA from Human Dopamine receptor D2L expressed in CHO K-1 cells. The format is cell-based. In outline: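 Agonist-state D2L affinity measured by displacement of [3H]NPA (N-propylnorapomorphine); Ki values are means of three separate experiments varying by no more than 25%.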

The target in assay [3] is T2, D(4) dopamine receptor (Homo sapiens, UniProt P21917).
T2 sequence (P21917 whole entry): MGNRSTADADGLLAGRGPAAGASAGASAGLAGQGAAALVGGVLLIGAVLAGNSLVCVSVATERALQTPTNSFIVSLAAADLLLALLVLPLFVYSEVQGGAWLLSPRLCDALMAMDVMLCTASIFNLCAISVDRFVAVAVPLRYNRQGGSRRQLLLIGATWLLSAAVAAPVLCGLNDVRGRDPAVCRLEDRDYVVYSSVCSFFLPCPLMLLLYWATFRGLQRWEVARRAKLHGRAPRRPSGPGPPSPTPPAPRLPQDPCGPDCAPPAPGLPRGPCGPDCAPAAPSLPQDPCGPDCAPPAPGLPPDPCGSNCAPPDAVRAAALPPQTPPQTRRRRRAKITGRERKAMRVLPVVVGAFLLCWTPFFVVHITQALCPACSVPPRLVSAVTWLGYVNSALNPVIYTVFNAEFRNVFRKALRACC
Put plainly: Tested for antagonist binding affinity by measuring displacement of [3H]-spiperone from Human Dopamine receptor D4 expressed in CHO K-1 cells. The format is cell-based. In outline:
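Antagonist-radioligand binding: displacement of [3H]spiperone from D4.2 dopamine receptors; Ki values means of three separate experiments, varying no more than 25%.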

Assay [4] deals with T3, 5-hydroxytryptamine receptor 1A (Rattus norvegicus, UniProt P19327).
T3 sequence (P19327 whole entry): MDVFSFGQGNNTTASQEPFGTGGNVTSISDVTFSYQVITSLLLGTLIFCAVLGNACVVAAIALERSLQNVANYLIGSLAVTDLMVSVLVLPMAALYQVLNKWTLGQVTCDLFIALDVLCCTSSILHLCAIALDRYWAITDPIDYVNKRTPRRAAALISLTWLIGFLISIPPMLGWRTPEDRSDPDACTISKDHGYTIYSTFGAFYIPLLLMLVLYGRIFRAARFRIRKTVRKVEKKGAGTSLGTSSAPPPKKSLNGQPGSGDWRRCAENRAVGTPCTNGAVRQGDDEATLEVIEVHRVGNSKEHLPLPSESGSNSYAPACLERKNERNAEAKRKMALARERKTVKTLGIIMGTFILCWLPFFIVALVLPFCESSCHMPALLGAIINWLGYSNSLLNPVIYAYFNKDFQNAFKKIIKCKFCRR
Put plainly: Tested for binding affinity by measuring displacement of [3H]8-OH-DPAT from rat serotonin 5-hydroxytryptamine 1A receptor in rat hippocampus; NA means Not Active. The format is tissue-based. In outline: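 Rat hippocampal 5HT1A receptors labelled with [3H]8-OH-DPAT; values are means of three separate experiments varying by no more than 25%.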

The target of assay [5] is D(3) dopamine receptor (Rattus norvegicus) (UniProt P19020). The assay can be described thus: (§1) Intrinsic activity (IA) by the mitogenesis assay.
For assay [6] the target is unchanged. Put plainly: Antagonist activity by measuring the inhibition of quinpirole stimulated [3H]- thymidine uptake against Dopamine receptor D3; the compound is active. It is filed as functional. To be noted: filed as antagonist.
Assay [7] concerns the target T2, D(4) dopamine receptor. Put plainly: Tested for antagonist binding affinity by measuring displacement of [3H]spiperone from Human Dopamine receptor D4 expressed in CHO K-1 cells. It is filed as cell-based. Summed up: (§2)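 Displacement of antagonist radioligand [3H]spiperone from D2L or D4.2 receptors; Ki values are means of three separate experiments varying by no more than 25%.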

For assay [8], the target named is T4, D(3) dopamine receptor (Rattus norvegicus, UniProt P19020). The assay can be described thus: Agonist activity by measuring the [3H]-thymidine uptake against Dopamine receptor D3 from rat. It is filed as functional.
The target of assay [9] is T3, 5-hydroxytryptamine receptor 1A. The assay can be described thus: Tested for binding affinity by measuring displacement of [3H]8-OH-DPAT from rat serotonin 5-hydroxytryptamine 1A receptor in rat hippocampus. The format is tissue-based. Summed up:
(§3)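 Rat brain binding: hippocampal 5HT1A with [3H]8-OH-DPAT, cortical 5HT2 with [3H]ketanserin as radioligand; values means of three separate experiments, varying no more than 25%.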

Assay [10] addresses T1, D(2) dopamine receptor. The assay can be described thus: Tested for antagonist binding affinity by measuring displacement of [3H]spiperone from Human Dopamine receptor D2L expressed in CHO K-1 cells. It is filed as cell-based. Summed up:
as §2

For assay [11], the target named is D(2) dopamine receptor (Rattus norvegicus, UniProt P61169). Put plainly: Agonist activity by measuring the [3H]thymidine uptake against Dopamine receptor D2L from rat. It is filed as functional.
Assay [12] concerns the target T1, D(2) dopamine receptor. The assay can be described thus: Human Dopamine receptor D2L affinities to determine agonist activity, using [3H]N-0437 as radioligand. It is filed as functional.
The target of assay [13] is Serotonin 2 (5-HT2) receptor (Rattus norvegicus, UniProt P30994+P08909+P14842). The assay can be described thus: Tested for binding affinity by measuring displacement of [3H]ketanserin from rat serotonin 5-hydroxytryptamine 2 receptor in rat cortex. In outline: as §3
For assay [14], the species on record is Rattus norvegicus. The assay can be described thus: Sniffing after 30 min in 4 reserpinized rats. The format is functional. In outline:
(§4)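 Male Wistar rats (180-200 g) given reserpine 10 mg/kg sc 18-24 h before; test drug in ethanol/saline, 1 mL/kg sc in neck after acclimation in single boxes; number of rats showing the behaviour during first 30 min after injection recorded; saline n=8.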

Assay [15] addresses T4, D(3) dopamine receptor. The assay can be described thus: Agonist activity by measuring the [3H]thymidine uptake against Dopamine receptor D3 from rat. The format is functional.
The species entered for assay [16] is Rattus norvegicus. The assay can be described thus: Lower lip retraction after 30 min in 4 reserpinized rats. It is filed as functional. In outline: as §4
The species named for assay [17] is Rattus norvegicus. Put plainly: Yawning after 30 min in reserpinized rats. It is filed as functional. In outline: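 Male Wistar rats (180-200 g) reserpinized with 10 mg/kg sc reserpine 18-24 h prior; drug dissolved in a few drops warmed 96% ethanol then saline, 1 mL/kg sc; yawns counted per rat over first 30 min post-injection, mean ± SEM.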
Assay [18] concerns the target D(3) dopamine receptor (Rattus norvegicus) (UniProt P19020). The description is as §1. The format is functional.
Assay [19] is filed under the species Rattus norvegicus. The assay can be described thus: Flat body posture after 30 min in 4 reserpinized rats. The format is functional. Summed up: as §4

Molecules are shown by their SMILES. Some results are limits rather than exact numbers.

One may read the Ki as the dissociation constant of the complex between target and ligand, obtained from inhibition or displacement. As a reminder, the IC50 is the concentration at which inhibition is half-maximal. High values mean weaker potency in that assay, low ones greater potency in that assay. Broadly, the EC50 is the concentration at which the effect is half-maximal. Low values mean greater potency, high ones weaker potency.

Sequence of D(3) dopamine receptor (Homo sapiens, UniProt P35462) (P35462 whole entry): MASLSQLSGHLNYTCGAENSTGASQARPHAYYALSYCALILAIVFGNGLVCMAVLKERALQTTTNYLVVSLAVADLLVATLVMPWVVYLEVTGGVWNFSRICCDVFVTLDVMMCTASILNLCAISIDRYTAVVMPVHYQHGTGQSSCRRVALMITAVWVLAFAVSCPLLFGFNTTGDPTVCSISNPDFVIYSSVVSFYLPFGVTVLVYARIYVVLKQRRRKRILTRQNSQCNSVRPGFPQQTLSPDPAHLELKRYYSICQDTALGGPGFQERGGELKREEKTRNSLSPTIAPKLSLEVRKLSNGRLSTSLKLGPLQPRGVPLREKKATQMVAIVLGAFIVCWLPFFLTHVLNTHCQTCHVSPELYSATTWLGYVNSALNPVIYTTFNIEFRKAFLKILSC
Sequence of D(2) dopamine receptor (Rattus norvegicus, UniProt P61169) (P61169 whole entry): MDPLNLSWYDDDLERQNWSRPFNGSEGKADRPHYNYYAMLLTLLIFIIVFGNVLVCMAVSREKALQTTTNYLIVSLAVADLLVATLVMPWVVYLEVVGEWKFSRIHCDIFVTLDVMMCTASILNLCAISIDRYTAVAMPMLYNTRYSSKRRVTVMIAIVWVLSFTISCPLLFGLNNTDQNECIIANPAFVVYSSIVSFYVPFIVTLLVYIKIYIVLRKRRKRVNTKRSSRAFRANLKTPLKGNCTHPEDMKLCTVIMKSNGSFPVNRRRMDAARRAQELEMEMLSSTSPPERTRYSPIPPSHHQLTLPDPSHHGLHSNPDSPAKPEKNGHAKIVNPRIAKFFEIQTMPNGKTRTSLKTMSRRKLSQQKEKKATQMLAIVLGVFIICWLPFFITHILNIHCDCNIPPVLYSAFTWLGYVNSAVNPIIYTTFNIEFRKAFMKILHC
Sequence of D(3) dopamine receptor (Rattus norvegicus) (P19020 whole entry): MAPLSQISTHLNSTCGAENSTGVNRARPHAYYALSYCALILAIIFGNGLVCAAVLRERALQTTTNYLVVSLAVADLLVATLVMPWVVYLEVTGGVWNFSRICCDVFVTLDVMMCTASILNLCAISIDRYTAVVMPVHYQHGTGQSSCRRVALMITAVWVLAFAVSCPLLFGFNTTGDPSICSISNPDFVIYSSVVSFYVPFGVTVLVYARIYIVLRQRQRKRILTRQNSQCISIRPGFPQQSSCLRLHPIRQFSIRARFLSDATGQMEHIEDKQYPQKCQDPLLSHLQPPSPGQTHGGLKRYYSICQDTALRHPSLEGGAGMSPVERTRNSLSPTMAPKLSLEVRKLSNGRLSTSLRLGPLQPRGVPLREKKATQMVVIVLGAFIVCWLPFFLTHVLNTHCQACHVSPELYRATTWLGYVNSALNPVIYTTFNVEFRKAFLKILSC
T4 sequence (P19020 whole entry): as above
T1 sequence (P14416 whole entry): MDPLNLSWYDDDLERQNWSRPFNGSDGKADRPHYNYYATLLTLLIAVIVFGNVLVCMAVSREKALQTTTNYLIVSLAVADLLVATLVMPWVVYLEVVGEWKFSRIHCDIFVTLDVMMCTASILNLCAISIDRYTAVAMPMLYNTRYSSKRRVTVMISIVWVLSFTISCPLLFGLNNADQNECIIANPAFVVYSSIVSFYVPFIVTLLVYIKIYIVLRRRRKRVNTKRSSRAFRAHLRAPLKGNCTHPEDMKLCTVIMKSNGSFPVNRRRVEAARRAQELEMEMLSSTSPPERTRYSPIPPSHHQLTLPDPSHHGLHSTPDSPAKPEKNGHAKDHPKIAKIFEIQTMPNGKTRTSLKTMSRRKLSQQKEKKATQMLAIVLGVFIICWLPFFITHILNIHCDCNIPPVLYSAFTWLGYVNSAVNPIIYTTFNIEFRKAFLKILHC

In the case of `CCCN1CCOC2c3cc(O)ccc3[S+]([O-])CC21` (stereo unspecified), the Ki is 29 nM on D(3) dopamine receptor [1], 197 nM on D(2) dopamine receptor [2] and “Not Active” in assay [4]. In addition, the IC50 on D(4) dopamine receptor [3] is more than 10 µM.

In assay [5], `CCCN1CCO[C@@H]2c3cc(O)ccc3OC[C@H]21` [listing 1 of 2 here] yielded an Intrinsic activity of 54%. Moreover, the Activity result in assay [6] is “Antagonist”.

For `CCCN1CCO[C@@H]2c3cc(O)ccc3OC[C@H]21` [listing 2 of 2 here], the Ki at D(4) dopamine receptor [7] worked out at 169 nM; in assay [9], 1670 nM; at D(2) dopamine receptor [10] it was 1180 nM; at D(3) dopamine receptor [1], 1.4 nM; at D(2) dopamine receptor [12] it was 42 nM. The half-maximal effective concentration (EC50) at D(3) dopamine receptor [8] came out at 0.36 nM; at D(2) dopamine receptor [11], 5.7 nM.

Take `CCCN1CCO[C@H]2c3cc(O)ccc3OC[C@@H]21`: the Ki at D(2) dopamine receptor [10] and on D(3) dopamine receptor [1] was more than 10000 nM throughout.

As for `CCCN1CCOC2c3cc(O)ccc3SCC21` (trans isomer), the Ki came out at 44.4 nM on D(4) dopamine receptor [7], 533 nM at D(2) dopamine receptor [10] and 1.56 nM on D(3) dopamine receptor [1].

`CCCN1CCO[C@H]2c3cc(O)ccc3SC[C@@H]21`: the inhibition constant Ki at D(4) dopamine receptor [7] is more than 3300 nM; in assay [9], more than 1000 nM; at D(3) dopamine receptor [1], 3000 nM; at D(2) dopamine receptor [2] it was 854 nM; in [13], more than 5 µM.

As for `CCCN1CCO[C@@H]2c3cc(O)ccc3SC[C@@H]21` (relative stereo), in the assay listed under Rattus norvegicus [14], the Sni stood at 0. Further, the values for the EC50 on D(3) dopamine receptor [15] and at D(2) dopamine receptor [11] were 36 nM and 122 nM, respectively. Besides, the Ki is 193 nM at D(4) dopamine receptor [7], 3.58 nM on D(3) dopamine receptor [1], 74 nM on D(2) dopamine receptor [2] and “Not Active” in [4]. The LL in the assay listed under Rattus norvegicus [16] is given as 0. The Activity result in [6] is “Antagonist”. In the assay filed under Rattus norvegicus [17], the Ya turned out to be 11. The same compound gave an Intrinsic activity in [18] of 57%. Also, the FB in the assay listed under Rattus norvegicus [19] was determined as 0.

On to `CCCN1CCO[C@@H]2c3cc(O)ccc3OC[C@@H]21` (relative stereo), for which the Ki at D(2) dopamine receptor [10] and on D(3) dopamine receptor [1] was more than 10000 nM in each case.

Regarding `CCCN1CCO[C@@H]2c3cc(O)ccc3OC[C@H]21` (relative stereo), the figures for the Ki on D(2) dopamine receptor [10] and at D(3) dopamine receptor [1] were more than 10000 nM and 78 nM, respectively.

Take `CCCN1CCO[C@@H]2c3cc(O)ccc3SC[C@H]21`: in the assay filed under Rattus norvegicus [14], the Sni worked out at 4. Besides, the figures for the EC50 at D(3) dopamine receptor [15] and at D(2) dopamine receptor [11] were 0.007 nM and 0.013 nM, respectively. Moreover, the Ki is 17.6 nM on D(4) dopamine receptor [7]; 30 nM in [9]; 2.87 nM on D(3) dopamine receptor [1]; 1.14 nM at D(2) dopamine receptor [2]; more than 5 µM in assay [13]. The LL in the assay listed under Rattus norvegicus [16] is 3. The compound further displayed a Ya in the assay filed under Rattus norvegicus [17] of 0. The same compound gave an Intrinsic activity in assay [18] of 45%. The FB in the assay filed under Rattus norvegicus [19] stood at 4.
